From ChEMBL document CHEMBL3797174, “Iodine catalyzed simple and efficient synthesis of antiproliferative 2-pyridones” (Bioorg Med Chem Lett, 2016) come the findings set out here.

One experiment deals with A549. Put plainly: Cytotoxicity against human A549 cells assessed as inhibition of cell proliferation after 24 hrs by MTT assay. The class given is functional, cell-based. The note with it: A549, 24 h. An outline of the steps:
(§1)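 MTT reduction by viable cells; formazan dissolved in DMSO, absorbance read at 570 nm. […] Values expressed as IC50 (µM).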

The test system of the next experiment is HepG2. Put plainly: Cytotoxicity against human HepG2 cells assessed as inhibition of cell proliferation after 24 hrs by MTT assay. The note with it: HepG2, 24 h. The class given is functional, cell-based. The method in brief: as §1
Experiment [1] deals with MCF7. The experiment in a line: Cytotoxicity against human MCF7 cells assessed as inhibition of cell proliferation after 24 hrs by MTT assay. Format: functional, cell-based. The note with it: MCF7, 24 h.
The nature of experiment [2]: Cytotoxicity against human SKOV3 cells assessed as inhibition of cell proliferation after 24 hrs by MTT assay. Format: functional, cell-based. The note with it: SK-OV-3, 24 h. The method in brief: as §1
A further experiment deals with MRC5. The experiment in a line: Cytotoxicity against human MRC5 cells assessed as cell viability after 24 hrs by MTT assay. The note with it: MRC5, 24 h. The class given is cell-based. The method in brief: as §1
In experiment [3] the test system is MCF7. Put plainly: Induction of apoptosis in human MCF7 cells assessed as increase in caspase 3 activation at 8 to 12 uM using AFC-conjugated […] as substrate after 24 to 48 hrs by fluorescence analysis relative to control. Format: functional.
Experiment [4] concerns MCF7. The experiment in a line: Induction of apoptosis in human MCF7 cells assessed as increase in caspase 9 activation at 8 to 12 uM using AFC-conjugated […] as substrate after 24 to 48 hrs by fluorescence analysis relative to control. Format: functional.

Structures are written as SMILES. Bounds are passed on as bounds.

With `CCOC(=O)c1c(C)[nH]c(=O)c(C#N)c1-c1ccc([N+](=O)[O-])cc1`, the IC50 in the experiment on A549 is over 100 µM; in the experiment on HepG2, 21.7 µM; with MCF7 [1], 82 µM; in experiment [2], over 100 µM; in the experiment on MRC5 it was 2230 µM.
As to `CCOC(=O)c1c(C)[nH]c(=O)c(C#N)c1-c1ccco1`, the IC50 in the experiment on A549 was over 100 µM; in the experiment on HepG2 it was 57.4 µM; with MCF7 [1], 17.5 µM; in experiment [2], 76 µM; with MRC5 it was 407 µM.
The like results for `CCOC(=O)c1c(C)[nH]c(=O)c(C#N)c1-c1cccs1` were, in that order, 20.1 µM, 74 µM, 33.4 µM, 97.3 µM and 205 µM.
On to `CCOC(=O)c1c(C)[nH]c(=O)c(C#N)c1-c1ccc(C#N)cc1`, for which the IC50 with A549 was over 100 µM; in the experiment on HepG2, 20.2 µM; in the experiment with MCF7 [1], 9.32 µM; in experiment [2] it was over 100 µM; in the experiment on MRC5 it was 1220 µM.
Turning to `CCOC(=O)c1c(C)[nH]c(=O)c(C#N)c1-c1cc(OC)c(OC)c(OC)c1`, the 50% inhibitory concentration (IC50) is 23.4 µM with A549; 20.9 µM in the experiment on HepG2; 18.1 µM in the experiment with MCF7 [1]; over 100 µM in experiment [2]; 253 µM in the experiment on MRC5.
Regarding `CCOC(=O)c1c(C)[nH]c(=O)c(C#N)c1-c1ccc(C)cc1`, the IC50 with A549 was 15.8 µM; with HepG2, 11.9 µM; in the experiment on MCF7 [1], 8 µM; in experiment [2], over 100 µM; with MRC5, 438 µM. In addition, the “fold change (FC)” value with MCF7 [3] and in the experiment with MCF7 [4] was 2 each time.
For the compound `CCOC(=O)c1c(C)[nH]c(=O)c(C#N)c1-c1ccccc1`, the half-inhibitory concentration (IC50) with A549 is over 100 µM; with HepG2 it was 38.5 µM; in the experiment on MCF7 [1] it was 22 µM; in experiment [2], over 100 µM; with MRC5 it was 220 µM.
Consider `CCOC(=O)c1c(C)[nH]c(=O)c(C#N)c1-c1ccc(Br)cc1`, for which the IC50 is over 100 µM in the experiment with A549; 65.5 µM in the experiment with HepG2; 31.8 µM in the experiment with MCF7 [1]; over 100 µM in experiment [2]; 310 µM in the experiment on MRC5.
On to `CCOC(=O)c1c(C)[nH]c(=O)c(C#N)c1-c1ccc(OC)cc1`, for which the IC50 is 25.1 µM in the experiment on A549; 51.5 µM in the experiment on HepG2; 36.1 µM in the experiment with MCF7 [1]; over 100 µM in experiment [2]; 192 µM with MRC5.
The corresponding values for `CCOC(=O)c1c(C)[nH]c(=O)c(C#N)c1-c1ccccc1Cl` are 25 µM, 34.1 µM, 25.4 µM, over 100 µM and 229 µM.
Consider `CCOC(=O)c1c(C)[nH]c(=O)c(C#N)c1-c1ccc(F)cc1`, for which the IC50 with A549 is 15.4 µM; in the experiment with HepG2, 18.6 µM; with MCF7 [1], 22.9 µM; in experiment [2], over 100 µM; in the experiment on MRC5, 149 µM.
The corresponding values for `CCOC(=O)c1c(C)[nH]c(=O)c(C#N)c1-c1ccc2c(c1)OCO2` are 27.3 µM, over 100 µM, 34 µM, over 100 µM and 192 µM.
The corresponding values for `CCOC(=O)c1c(C)[nH]c(=O)c(C#N)c1-c1cccc2ccccc12` are 24 µM, 32.3 µM, 31.4 µM, over 100 µM and 196 µM.
Consider `COc1cccc2c1C(=O)c1c(O)c3c(c(O)c1C2=O)C[C@@](O)(C(=O)CO)C[C@@H]3O[C@H]1C[C@H](N)[C@H](O)[C@H](C)O1` [DOXORUBICIN], for which the half-maximal inhibitory concentration (IC50) in the experiment on A549 was found to be 0.23 µM; in the experiment on HepG2, 3.39 µM; in experiment [2] it was 25 µM; with MRC5, 89.7 µM.
